The target in assay [1] is T1, Solute carrier family 15 member 1 (Homo sapiens, UniProt P46059).
T1 sequence (P46059 whole entry): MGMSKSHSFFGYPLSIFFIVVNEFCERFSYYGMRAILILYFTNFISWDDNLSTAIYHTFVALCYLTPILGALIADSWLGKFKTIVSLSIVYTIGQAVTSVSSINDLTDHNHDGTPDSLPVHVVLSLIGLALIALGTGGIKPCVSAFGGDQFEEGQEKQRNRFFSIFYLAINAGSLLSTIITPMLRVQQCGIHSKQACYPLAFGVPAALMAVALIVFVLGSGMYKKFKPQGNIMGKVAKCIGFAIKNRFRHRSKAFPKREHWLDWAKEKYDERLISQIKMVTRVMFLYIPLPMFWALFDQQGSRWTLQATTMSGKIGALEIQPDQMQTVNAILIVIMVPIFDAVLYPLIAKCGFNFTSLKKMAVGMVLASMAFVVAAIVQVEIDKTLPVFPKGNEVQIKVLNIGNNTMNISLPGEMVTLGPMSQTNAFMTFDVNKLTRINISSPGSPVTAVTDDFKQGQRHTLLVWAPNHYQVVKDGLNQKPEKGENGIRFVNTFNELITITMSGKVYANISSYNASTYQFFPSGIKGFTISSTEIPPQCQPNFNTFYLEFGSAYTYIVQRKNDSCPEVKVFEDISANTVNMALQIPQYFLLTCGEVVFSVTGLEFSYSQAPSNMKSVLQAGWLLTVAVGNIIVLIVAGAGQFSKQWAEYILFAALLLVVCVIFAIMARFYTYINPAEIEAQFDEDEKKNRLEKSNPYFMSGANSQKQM
As to the kind of experiment: Inhibition of [14C]Gly-Sar transport by hPEPT1 in Caco-2 cell monolayers. The class given is cell-based. In outline: (§1)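 Caco-2 monolayers on Transwell filters, used 25–27 days after seeding (TEER 354 ± 41 […]). Compound at varying concentrations plus 0.5 μCi [14C]-Gly-Sar in apical MES-buffered HBSS (pH 6.0, 0.05% BSA); HEPES buffer (pH 7.4) basolateral. Incubated 5 min at 37 °C with shaking, washed with ice-cold HBSS, and cell-associated radioactivity counted. Inhibition fitted to a Hill-type equation for IC50; Ki derived by Cheng–Prusoff using Gly-Sar Km 1.1 mM. Duplicates in three passages.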

Assay [2] addresses T1, Solute carrier family 15 member 1. In words: Affinity for hPEPT1 in mature Caco-2 cell monolayers using [14C]-Gly-Sar. In outline: as §1

For `N[C@@H](Cc1ccccc1)C(=O)C[C@@H](CC(=O)OCc1ccccc1)C(=O)O`, the IC50 in assay [1] stood at 69 µM. In addition, in assay [2], affinity was put at a Ki of 68 µM.
`CC(C)[C@H](N)C(=O)CCC(=O)OCc1ccccc1`: in assay [1], the midpoint of inhibition, the IC50, lay at 134 µM. For the same compound, in assay [2], the Ki worked out at 133 µM.
In assay [1], `N[C@@H](Cc1ccccc1)C(=O)CCC(=O)OCc1ccccc1` came in with an IC50 of 915 µM. The same compound gave a Ki in assay [2] of 905 µM.
The matching figures for `NC(CC(=O)OCc1ccccc1)C(=O)CCC(=O)O` (stereo not given): 422 µM and 417 µM.
The matching figures for `CC(C)[C@H](N)C(=O)C[C@@H](CC(=O)OCc1ccccc1)C(=O)O`: 19 µM and 19 µM.

What is called IC50 is the concentration needed to halve the response being measured. One may read the Ki as the equilibrium dissociation constant of an inhibitor or competing ligand from its target. Higher therefore signals lower affinity.

Values taken from ChEMBL document CHEMBL1138751, “Dipeptidomimetic ketomethylene isosteres as pro-moieties for drug transport via the human intestinal di-/tripeptide transporter hPEPT1: design, synthesis, stability, and biological investigations” (J Med Chem, 2004).
